# Values joined by “and” are separate entries in the source; they are usually repeats but may differ in a detail not shown here. Equal entries are not always repeated.
# Experiments:
# OATP1B1 = molecular target: T1, OATP1B1 (Homo sapiens, UniProt Q9Y6L6); test: Transporter substrate assessment; assay type: in vitro ADME
# T1 sequence (Q9Y6L6 1-691): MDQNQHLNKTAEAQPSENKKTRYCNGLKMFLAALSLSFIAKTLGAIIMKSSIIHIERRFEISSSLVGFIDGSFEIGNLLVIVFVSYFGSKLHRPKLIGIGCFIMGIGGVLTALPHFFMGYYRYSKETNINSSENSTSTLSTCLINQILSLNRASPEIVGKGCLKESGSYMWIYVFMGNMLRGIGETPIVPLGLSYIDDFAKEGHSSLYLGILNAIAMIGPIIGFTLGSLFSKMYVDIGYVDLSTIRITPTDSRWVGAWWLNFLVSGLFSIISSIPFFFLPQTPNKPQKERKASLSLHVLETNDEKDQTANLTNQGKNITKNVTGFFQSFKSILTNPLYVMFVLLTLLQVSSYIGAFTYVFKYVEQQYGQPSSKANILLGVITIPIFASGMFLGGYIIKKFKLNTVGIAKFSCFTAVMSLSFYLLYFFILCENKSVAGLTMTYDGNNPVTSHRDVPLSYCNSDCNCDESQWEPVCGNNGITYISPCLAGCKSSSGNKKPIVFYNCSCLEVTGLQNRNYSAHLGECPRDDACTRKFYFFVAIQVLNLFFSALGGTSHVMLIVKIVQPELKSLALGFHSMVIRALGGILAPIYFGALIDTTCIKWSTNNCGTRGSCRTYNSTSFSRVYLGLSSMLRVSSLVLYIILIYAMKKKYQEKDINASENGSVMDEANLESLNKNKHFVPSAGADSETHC
# Human [14C] ADME study = assay type: in vivo
# [1] = First-in-human study, multiple ascending dose; assay type: in vivo; details: for half-life: human, plasma, oral
# DDI perpetrator study = assay type: in vivo; details: human, plasma, oral, 400 mg
# [2] = First-in-human study Part 3, 100-mg SDD tablet food effect; assay type: in vivo; details: plasma, oral, 200 mg; for AUC: AUC0‐last; for AUC / Cmax: single 200 mg dose of 100‐mg SDD tablets; for half-life: t1/2, single 200 mg dose of 100‐mg SDD tablets
# CYP1A2 = molecular target: T2, CYP1A2 (Homo sapiens, UniProt P05177); assay type: in vitro ADME
# T2 sequence (P05177 1-516): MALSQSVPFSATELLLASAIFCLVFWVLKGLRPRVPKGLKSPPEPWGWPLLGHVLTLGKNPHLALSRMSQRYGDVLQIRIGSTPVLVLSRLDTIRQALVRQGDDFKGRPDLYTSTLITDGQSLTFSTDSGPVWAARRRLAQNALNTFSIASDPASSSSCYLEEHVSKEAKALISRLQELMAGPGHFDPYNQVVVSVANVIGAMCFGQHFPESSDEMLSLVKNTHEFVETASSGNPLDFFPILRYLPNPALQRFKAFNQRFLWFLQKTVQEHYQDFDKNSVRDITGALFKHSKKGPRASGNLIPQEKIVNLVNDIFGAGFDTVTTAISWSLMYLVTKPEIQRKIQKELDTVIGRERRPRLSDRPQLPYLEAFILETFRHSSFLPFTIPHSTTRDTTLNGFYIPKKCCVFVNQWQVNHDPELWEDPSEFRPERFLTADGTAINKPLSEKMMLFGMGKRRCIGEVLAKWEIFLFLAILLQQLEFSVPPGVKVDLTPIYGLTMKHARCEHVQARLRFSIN
# CYP3A4 = CYP3A4 (Homo sapiens, UniProt P08684); test: biochemical; assay type: in vitro ADME
# CYP3A5 = CYP3A5 (Homo sapiens, UniProt P20815); test: Cytochrome P450 inhibition; assay type: in vitro ADME
# [3] = Clinical safety in phase 1 studies; assay type: in vivo, human
# Procedure, shortened: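 Healthy adult subjects in phase 1 studies received oral single doses, or once-daily doses for up to 14 days, with placebo controls in some parts. They were housed in the clinical pharmacology unit from at least the day before dosing until ≥24 h after the last dose. Treatment-emergent adverse events were recorded and graded for intensity.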
# OATP1B3 = molecular target: T3, OATP1B3 (Homo sapiens, UniProt Q9NPD5); test: Transporter substrate assessment; assay type: in vitro ADME
# T3 sequence (Q9NPD5 1-702): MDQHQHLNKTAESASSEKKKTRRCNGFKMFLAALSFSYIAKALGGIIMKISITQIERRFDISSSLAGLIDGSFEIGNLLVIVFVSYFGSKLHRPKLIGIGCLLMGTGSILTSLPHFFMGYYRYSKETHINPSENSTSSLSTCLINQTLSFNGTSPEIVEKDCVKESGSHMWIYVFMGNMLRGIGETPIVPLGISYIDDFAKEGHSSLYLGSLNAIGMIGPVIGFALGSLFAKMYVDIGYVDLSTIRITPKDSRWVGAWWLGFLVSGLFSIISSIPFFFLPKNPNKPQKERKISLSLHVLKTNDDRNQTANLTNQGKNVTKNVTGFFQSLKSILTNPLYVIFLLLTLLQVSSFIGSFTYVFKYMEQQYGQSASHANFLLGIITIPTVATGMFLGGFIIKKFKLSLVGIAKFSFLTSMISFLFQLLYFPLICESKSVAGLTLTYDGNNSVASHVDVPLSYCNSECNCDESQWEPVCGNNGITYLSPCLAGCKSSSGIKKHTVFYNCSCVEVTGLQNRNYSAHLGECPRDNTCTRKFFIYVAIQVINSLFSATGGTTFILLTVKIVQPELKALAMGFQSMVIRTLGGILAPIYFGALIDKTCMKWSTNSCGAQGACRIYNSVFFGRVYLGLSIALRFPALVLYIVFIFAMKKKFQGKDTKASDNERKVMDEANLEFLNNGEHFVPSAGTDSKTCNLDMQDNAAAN
# [4] = repeated once‐daily dosing for up to 14 days
# [5] = single‐dose studies, healthy subjects
# CYP3A4, sequence (P08684 whole entry): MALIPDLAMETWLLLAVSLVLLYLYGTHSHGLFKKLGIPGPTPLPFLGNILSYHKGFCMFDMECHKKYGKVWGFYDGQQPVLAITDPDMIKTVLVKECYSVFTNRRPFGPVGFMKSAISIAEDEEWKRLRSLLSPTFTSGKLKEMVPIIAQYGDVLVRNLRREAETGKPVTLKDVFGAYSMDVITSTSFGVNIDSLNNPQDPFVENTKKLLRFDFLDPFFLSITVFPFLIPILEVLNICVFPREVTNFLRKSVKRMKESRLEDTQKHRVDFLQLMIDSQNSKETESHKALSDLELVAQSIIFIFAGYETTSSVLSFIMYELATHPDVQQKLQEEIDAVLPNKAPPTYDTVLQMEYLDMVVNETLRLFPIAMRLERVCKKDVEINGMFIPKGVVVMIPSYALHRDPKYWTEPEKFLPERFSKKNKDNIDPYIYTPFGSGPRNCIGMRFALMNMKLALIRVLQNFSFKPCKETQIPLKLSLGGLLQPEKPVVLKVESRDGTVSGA
# CYP3A5, sequence (P20815 whole entry): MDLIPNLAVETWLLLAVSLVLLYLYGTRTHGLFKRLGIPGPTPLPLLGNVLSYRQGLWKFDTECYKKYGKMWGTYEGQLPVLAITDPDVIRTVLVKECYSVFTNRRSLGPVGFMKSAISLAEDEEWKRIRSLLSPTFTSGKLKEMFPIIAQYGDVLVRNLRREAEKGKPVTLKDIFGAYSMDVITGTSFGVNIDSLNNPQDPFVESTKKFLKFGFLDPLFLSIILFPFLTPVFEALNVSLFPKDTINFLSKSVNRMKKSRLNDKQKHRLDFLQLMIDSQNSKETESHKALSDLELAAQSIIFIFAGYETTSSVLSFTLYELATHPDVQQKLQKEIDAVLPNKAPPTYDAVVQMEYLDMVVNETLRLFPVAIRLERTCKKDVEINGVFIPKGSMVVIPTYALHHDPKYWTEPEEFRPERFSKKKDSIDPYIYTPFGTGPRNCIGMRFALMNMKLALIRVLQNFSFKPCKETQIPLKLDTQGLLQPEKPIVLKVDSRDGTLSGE
structure (smiles),measurement,setting,value
O=c1[nH]c(=O)c(Cc2cccc(C(F)(F)F)c2)c([C@H]2CC[C@H](c3ccccc3)CC2)[nH]1 [miricorilant],Substrate of OATP1B1,OATP1B1,not a substrate
same,administered radioactivity recovered in excreta,"Human [14C] ADME study; 240‐h sampling period, mean ± SD",93.68 ± 1.63%
same,administered dose recovered in urine,"Human [14C] ADME study; human, 150 mg oral solution",4.56%
same,total radioactivity recovered in feces,"Human [14C] ADME study; human, 150 mg oral solution",89.12% and 89.12 ± 1.16%
same,Cmax,"Human [14C] ADME study; male, human, plasma, po, 150 mg",343 ng/mL
same,administered radioactivity eliminated,Human [14C] ADME study; within the first 48 h post dose,19.28 ± 9.01%
same,average increase in Cmax and AUC0‐last per doubling of the dose,"[1]; 150, 450, 900 mg once daily, day 1",1.92 fold
same,half-life,[1],~20 h
same,half-life,[1]; 150 mg,21.6 h
same,half-life,[1]; 450 mg,21.2 h
same,half-life,[1]; 900 mg,19.4 h
same,accumulation ratio for Cmax,[1]; repeated daily dosing (Discussion/Conclusions),≈ 1.5 fold
same,AUC,DDI perpetrator study,11400 ng·h/mL
same,Cmax at 10 study day,DDI perpetrator study,895 ng/mL
same,Tmax at 10 study day,DDI perpetrator study,4 h
same,half-life at 10 study day,DDI perpetrator study,12.2 h
same,AUC,"[2]; Fasted, geometric mean (%CV)",1620 ng·h/mL
same,AUC,"[2]; Fed, geometric mean (%CV)",3560 ng·h/mL
same,Cmax,"[2]; Fasted, geometric mean (%CV)",105 ng/mL
same,Cmax,"[2]; Fed, N = 6, geometric mean (%CV)",184 ng/mL
same,half-life,"[2]; Fasted, geometric mean (%CV)",21.1 h
same,half-life,"[2]; Fed, geometric mean (%CV)",19.6 h
same,inhibition of CYP1A2,CYP1A2,No inhibition
same,IC50,CYP3A4,3.4 µM
same,time dependence of CYP3A4 inhibition,CYP3A4,not time dependent
same,inhibition of CYP3A5,CYP3A5,No inhibition
same,overall safety and tolerability,[3]; phase 1 studies,safe and well‐tolerated
same,intensity of TEAEs,[3]; [4],mild or moderate
same,most commonly reported TEAE,[3]; [4],headache
same,deaths or serious adverse events,[3]; repeated‐dose studies,no deaths or treatment‐emergent serious adverse events
same,discontinuation due to TEAEs,[3]; [5],No subjects
same,intensity of TEAEs,[3]; [5],mild or moderate
same,most commonly reported TEAE,[3]; [5],headache
same,Substrate of OATP1B3,OATP1B3,not a substrate
